Structures can show the parent of a compound that is named as a salt.
What was measured:
HeLa = test: Cytotoxicity against human HeLa cells after 72 hrs by MTT assay; assay type: functional, cell-based
Outline: (§1)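 MTT colorimetric readout. DMSO stocks serially diluted in culture medium to final 50, 10, 2, 0.4, 0.08 and 0.016 μM, quadruplicate wells per concentration. Adriamycin as positive control. Inhibition rate computed from treated, control and blank OD. IC50 by nonlinear regression of logistic dose–response curves. Means ± SD of three independent experiments.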

MCF7 = test: Cytotoxicity against human MCF7 cells after 72 hrs by MTT assay; assay type: functional, cell-based; conditions: MCF7, 72 h; outline: as §1
A549 = test: Cytotoxicity against human A549 cells after 72 hrs by MTT assay; assay type: functional, cell-based; conditions: A549, 72 h; outline: as §1
Phytophthora litchii = test: Antifungal activity against Peronophythora litchii after 8 hrs by conidial germination assay; assay type: functional, organism-based
Outline: (§2)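 Conidia from PDA cultures (P. litchii 7-day-old, F. verticillioides 3-day-old), diluted in half-strength PDB, counted and used immediately. Samples in DMSO as 2-fold series; final 0.625 to 80 μg/mL. Incubated 8 h at 30 °C, 150 rpm. Germination scored microscopically (germ tube ≥1.5× spore diameter), >200 conidia per replicate, triplicate. Thiram positive, DMSO negative control. IC50 from logistic nonlinear regression.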

Fusarium verticillioides = test: Antifungal activity against Fusarium verticillioides after 8 hrs by conidial germination assay; assay type: functional, organism-based; outline: as §2

**Q.** `C[C@@H]1C/C=C/CC[C@@H](O)CC(=O)Cc2cc(O)cc(O)c2C(=O)O1` was tested. Which IC50 (HeLa) did it give?
**A.** > 10 µM

**Q.** And the IC50 (MCF7)?
**A.** > 10 µM

**Q.** What about the IC50 (A549) of the same compound?
**A.** > 10 µM

**Q.** What about the IC50 (Phytophthora litchii) of the same compound?
**A.** > 100 µM

**Q.** What about the IC50 (Fusarium verticillioides) of the same compound?
**A.** > 100 µM

**Q.** Which results are given for `C[C@@H]1C[C@H]2O[C@@H]2/C=C\C=C\C(=O)Cc2c(Cl)c(O)cc(O)c2C(=O)O1` [RADICICOL]?
**A.** IC50 (HeLa): 0.1 µM; IC50 (MCF7): 0.4 µM; IC50 (A549): 0.1 µM; IC50 (Phytophthora litchii): 1.4 µM; IC50 (Fusarium verticillioides): 8 µM

**Q.** What does the source list for `C[C@@H]1C[C@H]2O[C@@H]2/C=C\C=C\C(=O)Cc2cc(O)cc(O)c2C(=O)O1` [MONOCILLIN I]?
**A.** IC50 (HeLa): 2.7 µM; IC50 (MCF7): 8.1 µM; IC50 (A549): 2.6 µM; IC50 (Phytophthora litchii): 7.9 µM; IC50 (Fusarium verticillioides): > 100 µM

**Q.** Which results are given for `C[C@H]1C/C=C/CC(=O)CC/C=C/c2cc(O)cc(O)c2C(=O)O1`?
**A.** IC50 (HeLa): 3.6 µM; IC50 (MCF7): 6.9 µM; IC50 (A549): 3.9 µM; IC50 (Phytophthora litchii): > 100 µM; IC50 (Fusarium verticillioides): > 100 µM

**Q.** How did the IC50 (HeLa) turn out when `COc1cc(O)c2c(c1)[C@H]1O[C@@H]1C[C@H](O)[C@H](O)C(=O)/C=C\C[C@H](C)OC2=O` [HYPOTHEMYCIN] was run?
**A.** 1 µM

**Q.** What about the IC50 (MCF7) of the same compound?
**A.** 3.3 µM

**Q.** What about the IC50 (A549) of the same compound?
**A.** 1 µM

**Q.** What about the IC50 (Phytophthora litchii) of the same compound?
**A.** 1.9 µM

**Q.** What about the IC50 (Fusarium verticillioides) of the same compound?
**A.** 1.1 µM

**Q.** What does the source list for `C[C@@H]1C[C@H]2C=CC[C@H](CC(=O)Cc3cc(O)cc(O)c3C(=O)O1)O2`?
**A.** IC50 (HeLa): 3.9 µM; IC50 (MCF7): 4.9 µM; IC50 (A549): 4.1 µM; IC50 (Phytophthora litchii): 41 µM; IC50 (Fusarium verticillioides): > 100 µM

**Q.** What does the source list for `C[C@@H]1C[C@H]2O[C@@H]2CC/C=C/C(=O)Cc2cc(O)cc(O)c2C(=O)O1` [MONOCILLIN III]?
**A.** IC50 (HeLa): 3.4 µM; IC50 (MCF7): > 10 µM; IC50 (A549): 2.1 µM; IC50 (Phytophthora litchii): 12 µM; IC50 (Fusarium verticillioides): > 100 µM

**Q.** Which results are given for `COc1cc(O)c2c(c1)[C@H]1O[C@@H]1CC1=C(O)C(=O)C[C@@H]1C[C@H](C)OC2=O`?
**A.** IC50 (HeLa): > 10 µM; IC50 (MCF7): > 10 µM; IC50 (A549): > 10 µM; IC50 (Phytophthora litchii): > 100 µM; IC50 (Fusarium verticillioides): > 100 µM

**Q.** How did the IC50 (HeLa) turn out when `C[C@@H]1Cc2ccccc2C(=O)Cc2cc(O)cc(O)c2C(=O)O1` was run?
**A.** > 10 µM

**Q.** What about the IC50 (MCF7) of the same compound?
**A.** > 10 µM

**Q.** What about the IC50 (A549) of the same compound?
**A.** > 10 µM

**Q.** And the IC50 (Phytophthora litchii)?
**A.** > 100 µM

**Q.** What about the IC50 (Fusarium verticillioides) of the same compound?
**A.** > 100 µM

**Q.** Which IC50 (HeLa) does the source give for `C[C@@H]1C/C=C/CC/C=C/C(=O)Cc2cc(O)cc(O)c2C(=O)O1` here?
**A.** 2.7 µM

**Q.** And the IC50 (MCF7)?
**A.** 4.1 µM

**Q.** And the IC50 (A549)?
**A.** 1.7 µM

**Q.** What about the IC50 (Phytophthora litchii) of the same compound?
**A.** 9.8 µM

**Q.** And the IC50 (Fusarium verticillioides)?
**A.** > 100 µM

**Q.** Which results are given for `C[C@@H]1C/C=C/CC/C=C\C(=O)Cc2cc(O)cc(O)c2C(=O)O1`?
**A.** IC50 (HeLa): 3.6 µM; IC50 (MCF7): 1.7 µM; IC50 (A549): 4.1 µM; IC50 (Phytophthora litchii): 9.2 µM; IC50 (Fusarium verticillioides): > 100 µM

**Q.** How did the IC50 (HeLa) turn out when `CO[C@@H]1CC/C=C/C[C@@H](C)OC(=O)c2c(O)cc(O)cc2CC(=O)C1` was run?
**A.** > 10 µM

**Q.** What about the IC50 (MCF7) of the same compound?
**A.** > 10 µM

**Q.** What about the IC50 (A549) of the same compound?
**A.** > 10 µM

**Q.** What about the IC50 (Phytophthora litchii) of the same compound?
**A.** 19.3 µM

**Q.** What about the IC50 (Fusarium verticillioides) of the same compound?
**A.** > 100 µM

**Q.** For `COc1cc(O)c2c(c1)[C@H]1O[C@@H]1CC1=C(O)C(=O)C[C@H]1C[C@H](C)OC2=O`, which IC50 (HeLa) is on record?
**A.** > 10 µM

**Q.** What about the IC50 (MCF7) of the same compound?
**A.** > 10 µM

**Q.** And the IC50 (A549)?
**A.** > 10 µM

**Q.** And the IC50 (Phytophthora litchii)?
**A.** > 100 µM

**Q.** What about the IC50 (Fusarium verticillioides) of the same compound?
**A.** > 100 µM

**Q.** `CN(C)C(=S)SSC(=S)N(C)C` [THIRAM] was tested. Which IC50 (Phytophthora litchii) did it give?
**A.** 4.6 µM

**Q.** And the IC50 (Fusarium verticillioides)?
**A.** 1.7 µM

**Q.** For `COc1cccc2c1C(=O)c1c(O)c3c(c(O)c1C2=O)C[C@@](O)(C(=O)CO)C[C@@H]3O[C@H]1C[C@H](N)[C@H](O)[C@H](C)O1` [DOXORUBICIN HYDROCHLORIDE], which IC50 (HeLa) is on record?
**A.** 0.3 µM

**Q.** What about the IC50 (A549) of the same compound?
**A.** 0.1 µM

**Q.** Which IC50 (HeLa) does the source give for `C[C@@H]1C/C=C/CCCCC(=O)Cc2cc(O)cc(O)c2C(=O)O1` [MONOCILLIN IV] here?
**A.** > 10 µM

**Q.** And the IC50 (MCF7)?
**A.** 3.6 µM

**Q.** And the IC50 (A549)?
**A.** > 10 µM

**Q.** What about the IC50 (Phytophthora litchii) of the same compound?
**A.** 33.6 µM

**Q.** What about the IC50 (Fusarium verticillioides) of the same compound?
**A.** > 100 µM

From ChEMBL document CHEMBL4190289, “Antifungal and Cytotoxic β-Resorcylic Acid Lactones from a Paecilomyces Species” (J Nat Prod, 2017)
